Source: ChEMBL document CHEMBL1152248, “The 'Ethereal' nature of TLR4 agonism and antagonism in the AGP class of lipid A mimetics” (Bioorg Med Chem Lett, 2008)
pIC50: −log10 of the molar value. Activity calls are given as the source filed them. No cut-off for these calls is given here.

What was measured:
Mus musculus = test: Inhibition of LPS-induced serum TNFalpha production in iv dosed BALB/c mouse after 1.5 hrs by ELISA; assay type: functional, organism-based
How it was run: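 BALB/c mice (n = 3) were given 5 ng LPS iv, either alone or together with 0.2% TEOA vehicle or test compound. Serum was collected 1.5 h post-injection and TNF-α was measured by ELISA.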

Listeria monocytogenes [1] = test: Inhibition of CRX-527-mediated protection against Listeria monocytogenes infected iv dosed BALB/c mouse administered 2 days prior to bacterial challenge measured after 2 days; assay type: organism-based; conditions: in vivo, 48 h
How it was run: (§1)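 BALB/c mice got AGP iv in 100 µL of 0.2% aq TEOA 2 days before iv challenge with 10^5 L. monocytogenes. Two days after challenge, splenic CFUs were counted by serial dilution of homogenates. Log10 relative protection is control-group log10 CFU/spleen minus test-group log10 CFU/spleen.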

Toll-like receptor 4 [2] = biological target: T1, Toll-like receptor 4 (Homo sapiens, UniProt O00206); test: Agonist activity at TLR4 in human PBMC assessed as induction of TNFalpha production after 18 hrs by sandwich ELISA; assay type: functional
How it was run: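 Human monocytes were isolated by 2 h adherence to tissue-culture plates. They were exposed to compound over a 0–10,000 range in 0.2% aq triethanolamine (TEOA) for 18 h. TNF-α in supernatants was measured by sandwich ELISA. Data are three replicate samples from one of three donors. ED50 was fitted with a four-parameter logistic dose–response model.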

Toll-like receptor 4 [3] = biological target: T1, Toll-like receptor 4; test: Antagonist activity at TLR4 in human PBMC assessed as inhibition of LPS-stimulated TNFalpha production pre-incubated for 30 mins before LPS challenge measured after 18 hrs by ELISA; assay type: functional
How it was run: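 Adherence-isolated human monocytes were preincubated with compound for 30 min, then stimulated with 100 ng/mL E. coli LPS. Supernatant TNF-α was measured by ELISA after 18 h. IC50 was fitted with a four-parameter logistic dose–response model.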

Influenza A virus [4] = test: Protection against Influenza A/HK/68 virus infected BALB/c mouse assessed as survival at 5 mg/kg, intranasal administered 2 days prior to influenza challenge measured after 21 days; assay type: functional; conditions: inhaled or nasal
How it was run: (§2)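 Female/male unspecified BALB/c mice, 8 per group, given compound intranasally in 0.2% aqueous triethanolamine vehicle 2 days before intranasal influenza challenge. Vehicle-only group as control. Read-out is percent survival, recorded over 21 days after viral challenge.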

Listeria monocytogenes [5] = test: Protection against Listeria monocytogenes infected iv dosed BALB/c mouse assessed as reduction in splenic bacteria administered 2 days prior to bacterial challenge measured after 2 days; assay type: functional, organism-based; how it was run: as §1
Influenza A virus [6] = test: Protection against Influenza A/HK/68 virus infected BALB/c mouse assessed as survival at 0.05 mg/kg, intranasal administered 2 days prior to influenza challenge measured after 21 days; assay type: functional; conditions: inhaled or nasal; how it was run: as §2
Influenza A virus [7] = test: Protection against Influenza A/HK/68 virus infected BALB/c mouse assessed as survival at 0.005 mg/kg, intranasal administered 2 days prior to influenza challenge measured after 21 days; assay type: functional; conditions: inhaled or nasal; how it was run: as §2
Influenza A virus [8] = test: Protection against Influenza A/HK/68 virus infected BALB/c mouse assessed as survival at 0.5 mg/kg, intranasal administered 2 days prior to influenza challenge measured after 21 days; assay type: functional; conditions: inhaled or nasal; how it was run: as §2

T1 sequence (O00206 whole entry): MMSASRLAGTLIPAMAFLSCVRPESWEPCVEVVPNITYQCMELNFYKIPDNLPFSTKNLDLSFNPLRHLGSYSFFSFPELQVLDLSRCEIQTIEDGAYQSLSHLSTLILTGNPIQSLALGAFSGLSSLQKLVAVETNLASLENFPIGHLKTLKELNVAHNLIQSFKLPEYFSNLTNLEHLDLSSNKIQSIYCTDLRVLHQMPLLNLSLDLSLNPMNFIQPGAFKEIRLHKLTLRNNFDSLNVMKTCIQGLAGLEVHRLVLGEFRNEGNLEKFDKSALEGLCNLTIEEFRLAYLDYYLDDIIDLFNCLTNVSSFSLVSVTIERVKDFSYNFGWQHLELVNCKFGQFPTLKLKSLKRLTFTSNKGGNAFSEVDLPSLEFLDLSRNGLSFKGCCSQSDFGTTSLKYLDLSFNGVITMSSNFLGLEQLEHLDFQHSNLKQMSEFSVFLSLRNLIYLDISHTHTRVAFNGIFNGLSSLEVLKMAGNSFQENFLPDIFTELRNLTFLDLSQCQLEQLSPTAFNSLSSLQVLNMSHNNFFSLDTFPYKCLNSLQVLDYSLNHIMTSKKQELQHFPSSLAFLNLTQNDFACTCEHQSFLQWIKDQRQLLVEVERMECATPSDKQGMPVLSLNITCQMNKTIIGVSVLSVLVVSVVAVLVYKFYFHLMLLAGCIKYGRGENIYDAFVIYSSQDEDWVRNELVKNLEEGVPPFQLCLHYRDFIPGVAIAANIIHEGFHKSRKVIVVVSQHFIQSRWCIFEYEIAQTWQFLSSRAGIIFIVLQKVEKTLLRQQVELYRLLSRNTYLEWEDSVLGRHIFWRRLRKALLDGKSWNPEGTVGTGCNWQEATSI

| SMILES | Activity (Mus musculus) | Activity (Listeria monocytogenes [1]) | Activity (Toll-like receptor 4 [2]) | pIC50 (Toll-like receptor 4 [3]) | ED50 (Toll-like receptor 4 [2]) [nM] | survival at 5 mg/kg (Influenza A virus [4]) [%] | Activity (Listeria monocytogenes [5]) | survival at 0.05 mg/kg (Influenza A virus [6]) [%] | survival at 0.005 mg/kg (Influenza A virus [7]) [%] | survival at 0.5 mg/kg (Influenza A virus [8]) [%] | Activity (Toll-like receptor 4 [3]) |
| --- | --- | --- | --- | --- | --- | --- | --- | --- | --- | --- | --- |
| CCCCCCCCCCC[C@H](CC(=O)N[C@H]1[C@H](OC[C@H](NC(=O)C[C@@H](CCCCCCCCCCC)OC(=O)CCCCC)C(=O)O)O[C@H](CO)[C@@H](OP(=O)(O)O)[C@@H]1OC(=O)C[C@@H](CCCCCCCCCCC)OC(=O)CCCCC)OC(=O)CCCCC | Active | Dose-dependent effect | inactive | 8.62 | – | – | – | – | – | – | – |
| CCCCCCCCCCC[C@H](CC(=O)N[C@H]1[C@H](OC[C@H](NC(=O)C[C@@H](CCCCCCCCCCC)OCCCCCCCCCC)C(=O)O)O[C@H](CO)[C@@H](OP(=O)(O)O)[C@@H]1OC(=O)C[C@@H](CCCCCCCCCCC)OCCCCCCCCCC)OCCCCCCCCCC | – | – | – | – | 0.17 | 100 | Active | 60 | 20 | 80 | inactive |
| CCCCCCCCCCC[C@H](CC(=O)N[C@H]1[C@H](OC[C@H](NC(=O)C[C@@H](CCCCCCCCCCC)OC(=O)CCCCCCCCC)C(=O)O)O[C@H](CO)[C@@H](OP(=O)(O)O)[C@@H]1OC(=O)C[C@@H](CCCCCCCCCCC)OC(=O)CCCCCCCCC)OC(=O)CCCCCCCCC | – | – | – | – | 0.39 | 100 | Active | 70 | 30 | 70 | inactive |
| CCCCCCCCCCC[C@H](CC(=O)N[C@H]1[C@H](OC[C@H](NC(=O)C[C@@H](CCCCCCCCCCC)OCCCCCC)C(=O)O)O[C@H](CO)[C@@H](OP(=O)(O)O)[C@@H]1OC(=O)C[C@@H](CCCCCCCCCCC)OCCCCCC)OCCCCCC | inactive | Not Active | inactive | 8.28 | – | – | – | – | – | – | – |
